Data from ChEMBL document CHEMBL2434834, “Synthesis of pyrido[2,1-a]isoquinolin-4-ones and oxazino[2,3-a]isoquinolin-4-ones: new inhibitors of mitochondrial respiratory chain” (Eur J Med Chem, 2013).

Experiments:
[1] = Inhibition of NADH oxidase in beef heart sub-mitochondrial particles after 5 mins; design: species or system Bos taurus
Method in brief: (§1)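 Inverted beef-heart submitochondrial particles were made by extensive sonication of frozen-thawed mitochondria and stored at -70 °C at 28 mg/mL protein (Bradford). After incubation with inhibitor, particles were diluted to […] in 50 mM potassium phosphate pH 7.4 with 1 mM EDTA, at 22 °C with NADH. Aerobic NADH oxidation was followed at 340 nm (ε 6.22 mM⁻¹ cm⁻¹), with rates taken from the linear decrease at increasing inhibitor concentrations.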

[2] = Inhibition of NADH oxidase in beef heart sub-mitochondrial particles by UV-spectrophotometric analysis; design: species or system Bos taurus; method in brief: as §1

Compound	IC50 [1] [nM]	IC50 [2] [nM]
CC(C)Cc1cnc(CC(C)C)c(=O)[nH]1	13000	
COc1cc2c(cc1OC)C1(Cc3ccccc3)OC(C)=CC(=O)N1CC2 (stereo not given)		1530
COc1cc2c(cc1OC)C1(C)OC(C)=CC(=O)N1CC2 (stereo not given)		1360
COc1cc2c(cc1OC)-c1cc(C)cc(=O)n1CC2		8230
COc1cc2c(cc1OC)C1(C)OC(c3ccccc3)=CC(=O)N1CC2 (stereo not given)		1320
COc1cc2c(cc1OC)-c1cc(-c3ccco3)cc(=O)n1CC2		12500
COc1cc2c(cc1OC)C1(C)OC(c3ccco3)=CC(=O)N1CC2 (stereo not given)		900
Cc1cc2n(c(=O)c1)CCc1cc(O)c(O)cc1-2		3440
COc1cc2c(cc1OC)-c1c(-c3ccccc3Br)c(C)cc(=O)n1CC2		4240
COc1cc2c(cc1OC)C1(Cc3ccccc3Br)OC(C)=CC(=O)N1CC2 (stereo not given)		1390
COc1cc2c(cc1OC)-c1c(-c3ccccc3)c(C)cc(=O)n1CC2		4690
COc1cc(O)c2nc3n(c(=O)c2c1)-c1ccccc1C(=O)N1CCC[C@@H]31	2500	
COc1ccc2nc3n(c(=O)c2c1)-c1ccccc1C(=O)N1CCC[C@@H]31	1500	
COc1cc2c(cc1OC)-c1cc(-c3ccccc3)cc(=O)n1CC2		> 30000
C=C(C)[C@H]1Cc2c(ccc3c2O[C@@H]2COc4cc(OC)c(OC)cc4[C@@H]2C3=O)O1 [ROTENONE]		5.1
